Legend:
[1] = target: T1, Fatty-acid amide hydrolase 1 (Rattus norvegicus, UniProt P97612); test: Fatty acid amide hydrolase inhibitory activity in rat brain membrane using [3H]anandamide as a substrate; format: cell membranes
T1 sequence (P97612 whole entry): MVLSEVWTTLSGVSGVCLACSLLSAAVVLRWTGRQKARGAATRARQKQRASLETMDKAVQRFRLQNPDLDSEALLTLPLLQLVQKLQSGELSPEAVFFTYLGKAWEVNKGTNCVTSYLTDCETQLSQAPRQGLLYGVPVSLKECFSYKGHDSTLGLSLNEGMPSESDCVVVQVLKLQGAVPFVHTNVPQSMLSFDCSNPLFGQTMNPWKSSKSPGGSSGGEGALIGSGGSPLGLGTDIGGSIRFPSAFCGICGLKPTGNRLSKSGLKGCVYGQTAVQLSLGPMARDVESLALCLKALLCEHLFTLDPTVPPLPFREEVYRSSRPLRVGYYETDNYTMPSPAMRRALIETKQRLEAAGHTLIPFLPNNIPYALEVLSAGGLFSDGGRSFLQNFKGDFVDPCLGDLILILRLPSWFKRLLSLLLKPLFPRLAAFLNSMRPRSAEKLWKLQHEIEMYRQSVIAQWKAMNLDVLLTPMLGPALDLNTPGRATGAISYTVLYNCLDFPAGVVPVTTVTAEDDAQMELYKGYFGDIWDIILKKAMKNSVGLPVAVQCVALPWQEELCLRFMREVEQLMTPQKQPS
Outline: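 Membrane fractions prepared from rat brain homogenates. FAAH activity measured as hydrolysis of [3H]anandamide, radiolabelled on the ethanolamine (60 Ci/mmol), used as substrate. IC50 taken as the half-maximal concentration for inhibition of hydrolysis.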

[2] = target: T1, Fatty-acid amide hydrolase 1; test: Inhibition of [3H]anandamide binding to fatty acid amide hydrolase of rat brain membrane
Outline: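 Membrane fractions prepared from rat brain homogenates; FAAH activity measured as hydrolysis of anandamide[ethanolamine-3H] (60 Ci/mmol) as substrate. Value reported as half-maximal inhibitory concentration (IC50) of FAAH activity.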

Compound	IC50 [1] [µM]	IC50 [2] [µM]
O=C(NC1CCCCC1)Oc1ccc(/C=C\c2ccccc2)cc1	0.266	0.263
CCCCNC(=O)Oc1ccc(OCc2ccccc2)cc1	0.39	0.389
CCCCNC(=O)Oc1ccc(F)cc1	11.5	11.5
CCc1ccc2cc(OC(=O)NC3CCCCC3)ccc2c1	3.53	3.55
CCNC(=O)Oc1ccc(C)cc1	> 30	–
O=C(NC1CCCCC1)Oc1ccc2ccccc2c1	–	0.324
CCCCCc1cccc(OC(=O)NC2CCCCC2)c1	0.188	0.186
O=C(NC1CCCCC1)Oc1ccc(/C=C/c2ccccc2)cc1	–	3.31
CCCCNC(=O)Oc1ccc2cc(Br)ccc2c1	–	0.759
O=C(NC1CCCCC1)Oc1cccc(-c2ccccc2)c1	–	0.0631
O=C(NC1CCCCC1)Oc1ccc(-c2ccccc2)cc1	–	2.29
CNC(=O)Oc1ccc2ccccc2c1	18.3	–
O=C(NC1CCCCC1)Oc1ccc2cccc(Br)c2c1	0.174	0.174
CNC(=O)Oc1cccc2ccccc12 [CARBARIL]	> 30	–
Cc1ccc(OC(=O)NC2CCCCC2)cc1	–	5.37
CCCCCCOC(=O)NC1CCCCC1	3.76	–

The next lines start with results.

IC50 [1] [µM]	Compound	IC50 [2] [µM]
> 30	O=C(Nc1ccc2ccccc2c1)NC1CCCCC1	–
> 30	O=C(Cc1ccc2ccccc2c1)NC1CCCCC1	–
> 30	O=C(NC1CCCCC1)OCCCCCc1ccccc1	–
> 30	O=C(Nc1cccc(-c2ccccc2)c1)OC1CCCCC1	–
15.6	O=C(NC1CCCCC1)Sc1ccc2ccccc2c1	–
> 30	S=C(Nc1ccc2ccccc2c1)NC1CCCCC1	–
0.808	Cc1cccc(OC(=O)NC2CCCCC2)c1	0.813
> 30	S=C(NC1CCCCC1)Oc1ccc2ccccc2c1	–
> 30	S=C(NC1CCCCC1)Sc1ccc2ccccc2c1	–
3.78	O=C(NC1CCCCC1)Oc1ccccc1	3.8

Source: ChEMBL document CHEMBL1145785, “Design, synthesis, and structure-activity relationships of alkylcarbamic acid aryl esters, a new class of fatty acid amide hydrolase inhibitors” (J Med Chem, 2003)
